From ChEMBL document CHEMBL1123859, “Substituted arylmethyl phenyl ethers. 1. A novel series of 5-lipoxygenase inhibitors and leukotriene antagonists” (J Med Chem, 1987)

Legend:
Cavia porcellus [1] = species on record: Cavia porcellus; test: Percent inhibition of LTC4-induced contraction in guinea pig parenchymal strip test, at a concentration of 30 uM; format: functional
Summary of the method: (§1)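 Guinea pig lung parenchymal strips were held in a tissue bath. Repeated 1 μM histamine challenges gave a control response used to normalize all later responses. Compounds were first checked at 30 μM alone for intrinsic activity. After preincubation (usually 5 min), strips were challenged with 0.2 nM LTC4. Inhibition of the contraction was scored, and 20% or less counted as ineffective.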

[2] = biological target: T1, Polyunsaturated fatty acid 5-lipoxygenase (Rattus norvegicus) (UniProt P12527); test: IC50 for inhibition of rat neutrophil 5-lipoxygenase (5-LO)
T1 sequence (whole entry): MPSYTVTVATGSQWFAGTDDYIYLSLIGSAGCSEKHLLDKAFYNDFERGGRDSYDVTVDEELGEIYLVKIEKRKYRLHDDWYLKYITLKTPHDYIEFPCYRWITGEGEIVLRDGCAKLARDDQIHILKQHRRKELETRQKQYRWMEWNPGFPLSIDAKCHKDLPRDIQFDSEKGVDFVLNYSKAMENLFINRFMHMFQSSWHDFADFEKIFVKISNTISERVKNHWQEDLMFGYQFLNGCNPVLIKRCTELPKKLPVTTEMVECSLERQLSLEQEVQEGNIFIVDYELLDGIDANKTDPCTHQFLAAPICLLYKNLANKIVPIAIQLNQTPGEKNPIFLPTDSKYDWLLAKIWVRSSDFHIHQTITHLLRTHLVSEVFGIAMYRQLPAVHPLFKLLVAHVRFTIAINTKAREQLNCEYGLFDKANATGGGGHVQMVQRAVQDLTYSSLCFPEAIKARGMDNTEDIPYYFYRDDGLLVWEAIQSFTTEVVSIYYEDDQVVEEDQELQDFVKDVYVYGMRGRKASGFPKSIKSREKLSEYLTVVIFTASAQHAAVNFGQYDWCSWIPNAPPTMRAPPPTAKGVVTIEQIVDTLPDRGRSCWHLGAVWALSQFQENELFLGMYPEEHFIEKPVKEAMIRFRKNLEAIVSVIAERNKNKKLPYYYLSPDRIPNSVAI

Cavia porcellus [3] = species on record: Cavia porcellus; test: Percent inhibition of LTC4-induced contraction in guinea pig parenchymal strip test, at a concentration of 12 uM; format: functional; summary of the method: as §1
[4] = biological target: T2, Polyunsaturated fatty acid 5-lipoxygenase (Rattus norvegicus, UniProt P12527); test: Inhibition of rat neutrophil 5- Lipoxygenase (5-LO); conditions: read-out: I50
T2 sequence (P12527 whole entry): T1 sequence (whole entry)
Summary of the method: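 Approximately 2 × 10^6 glycogen-elicited rat neutrophils in buffer were incubated for 3 min with 4 μM [14C]arachidonic acid and 0.8 μM calcium ionophore A23187. Net 5-HETE was taken as the cell-containing control minus the buffer-only blank. Each assay was run in triplicate.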

Cavia porcellus [5] = species on record: Cavia porcellus; test: Percent inhibition of LTC4-induced contraction in guinea pig parenchymal strip test, at a concentration of 20 uM; format: functional; summary of the method: as §1
Cavia porcellus [6] = species on record: Cavia porcellus; test: Percent inhibition of LTC4-induced contraction in guinea pig parenchymal strip test, at a concentration of 9 uM; format: functional; summary of the method: as §1
[7] = biological target: T2, Polyunsaturated fatty acid 5-lipoxygenase; test: Inhibition of rat neutrophil 5- Lipoxygenase (5-LO),; conditions: read-out: I50
Summary of the method: (§2)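 Approximately 2 × 10^6 glycogen-elicited rat neutrophils in buffer were incubated for 3 min with 4 μM [14C]arachidonic acid and 0.8 μM calcium ionophore A23187. Net 5-HETE was taken as the cell-containing control minus the buffer-only blank. […] Each assay was run in triplicate.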

Cavia porcellus [8] = species on record: Cavia porcellus; test: Percent inhibition of LTC4-induced contraction in guinea pig parenchymal strip test, at a concentration of 10 uM; format: functional; summary of the method: as §1
Cavia porcellus [9] = species on record: Cavia porcellus; test: Percent inhibition of LTC4-induced contraction in guinea pig parenchymal strip test, at a concentration of 19 uM; format: functional; summary of the method: as §1
Cavia porcellus [10] = species on record: Cavia porcellus; test: Percent inhibition of LTC4-induced contraction in guinea pig parenchymal strip test, at a concentration of 100 uM; format: functional; summary of the method: as §1
Cavia porcellus [11] = species on record: Cavia porcellus; test: Percent inhibition of LTC4-induced contraction in guinea pig parenchymal strip test, at a concentration of 15 uM; format: functional; summary of the method: as §1
Cavia porcellus [12] = species on record: Cavia porcellus; test: Percent inhibition of LTC4-induced contraction in guinea pig parenchymal strip test, at a concentration of 22 uM,; format: functional; summary of the method: as §1
Cavia porcellus [13] = species on record: Cavia porcellus; test: Percent inhibition of LTC4-induced contraction in guinea pig parenchymal strip test, at a concentration of 40 uM; format: functional; summary of the method: as §1
Cavia porcellus [14] = species on record: Cavia porcellus; test: Percent inhibition of LTC4-induced contraction in guinea pig parenchymal strip test, at a concentration of 8 uM; format: functional; summary of the method: as §1
[15] = biological target: T1, Polyunsaturated fatty acid 5-lipoxygenase (Rattus norvegicus); test: Percent inhibition of rat neutrophil 5- Lipoxygenase (5-LO) at 100 uM; summary of the method: as §2
Cavia porcellus [16] = species on record: Cavia porcellus; test: Percent inhibition of LTC4-induced contraction in guinea pig parenchymal strip test, at a concentration of 3.6 uM; format: functional; summary of the method: as §1

CCCCCC(O)c1cccc(OCc2cccc(CC(=O)OC)c2)c1 (centres undefined)
inhibition at 30 µM (Cavia porcellus [1]): 19%
IC50 [2]: 5.8 µM

CCCCC(C)C(O)c1cccc(OCc2ccccc2)c1 (centres undefined)
inhibition at 30 µM (Cavia porcellus [1]): 0%
IC50 [2]: 3 µM

CCCCCC(OC1CCCCO1)c1cccc(OCc2cccc(C(=O)OC)c2)c1 (centres undefined)
inhibition at 30 µM (Cavia porcellus [1]): 0%
IC50 [2]: 23 µM

CCCCCC(O)c1cccc(OCc2ccc3ccccc3c2)c1 (centres undefined)
inhibition at 30 µM (Cavia porcellus [1]): 10%
IC50 [2]: 5 µM

CCCCC(C)(C)C(C)(O)c1cccc(OCc2ccccc2)c1 (centres undefined)
inhibition at 30 µM (Cavia porcellus [1]): 10%
IC50 [2]: 2.4 µM

CCCC/C=C\c1cccc(OCc2ccc3ccccc3n2)c1
inhibition at 12 µM (Cavia porcellus [3]): 50%
IC50 [2]: > 10 µM

CCCCCC(=O)c1cccc(OCc2ccc3ccccc3n2)c1
IC50 [4]: 0.37 µM
inhibition at 20 µM (Cavia porcellus [5]): 50%

CCCCCC(=O)c1cccc(/C=C/c2ccccc2)c1
inhibition at 30 µM (Cavia porcellus [1]): 0%
IC50 [2]: > 100 µM

CCCCCC(=O)c1cccc(/C=C\c2ccccc2)c1
inhibition at 30 µM (Cavia porcellus [1]): -20%
IC50 [2]: 45 µM

CCCCCC(O)c1cccc(OCc2ccc(C(=O)O)cc2)c1 (centres undefined)
inhibition at 30 µM (Cavia porcellus [1]): 22%
IC50 [2]: 21 µM

CCCCCC(C)(O)c1cccc(OCc2ccccc2)c1 (centres undefined)
inhibition at 30 µM (Cavia porcellus [1]): 10%
IC50 [2]: 1 µM

CCCCCC(O)c1cccc(/C=C\c2ccccc2)c1 (centres undefined)
inhibition at 30 µM (Cavia porcellus [1]): 5%
IC50 [2]: 6.4 µM

CCCCCC(O)c1cccc(OCc2cccc(C=O)c2)c1 (centres undefined)
IC50 [2]: 4 µM

CCCCCC(O)c1cccc(/C=C/c2ccccc2)c1 (centres undefined)
inhibition at 30 µM (Cavia porcellus [1]): 12%
IC50 [2]: 4.5 µM

CCCCCC(O)c1cccc(OCc2cccnc2)c1 (centres undefined)
inhibition at 9 µM (Cavia porcellus [6]): 50%
IC50 [2]: 2.7 µM

CCCCCC(O)c1cccc(OCc2cccc(C(=O)O)c2)c1 (centres undefined)
IC50 [7]: 20.5 µM
inhibition at 30 µM (Cavia porcellus [1]): 30%

CCCCCC(O)c1cccc(OCc2ccc(C(=O)OC)cc2)c1 (centres undefined)
inhibition at 10 µM (Cavia porcellus [8]): 0%
IC50 [2]: 3.2 µM

CCCCC(O)c1cccc(OCc2ccccc2C(=O)O)c1 (centres undefined)
inhibition at 19 µM (Cavia porcellus [9]): 50%
IC50 [2]: 10 µM

CCCCCC(=O)c1cccc(OCc2ccccc2)c1
inhibition at 100 µM (Cavia porcellus [10]): 50%
IC50 [2]: 2 µM

CCCCCC(O)c1cccc(OCc2cccc(CN)c2)c1 (centres undefined)
inhibition at 30 µM (Cavia porcellus [1]): 0%
IC50 [2]: 36 µM

CCCCCC(O)c1cccc(OCc2cccc(C(=O)OC)c2)c1 (centres undefined)
IC50 [7]: 1 µM
inhibition at 30 µM (Cavia porcellus [1]): 20%

CCCCCC(OC(C)=O)c1cccc(OCc2cccc(C(=O)OC)c2)c1 (centres undefined)
inhibition at 30 µM (Cavia porcellus [1]): 5%
IC50 [2]: 5 µM

CCCCCC(O)c1cccc(OCc2ccccc2)c1 (centres undefined)
inhibition at 100 µM (Cavia porcellus [10]): 10%
IC50 [2]: 2.7 µM

CCCCCC(=O)c1cccc(OCc2cccc(C(N)=O)c2)c1
inhibition at 30 µM (Cavia porcellus [1]): 5%
IC50 [2]: 0.6 µM

CCCCCC(O)c1cccc(COc2ccccc2)c1 (centres undefined)
inhibition at 30 µM (Cavia porcellus [1]): 19%
IC50 [2]: 6.7 µM

CCCCCC(O)c1cccc(OCc2ccccn2)c1 (centres undefined)
inhibition at 30 µM (Cavia porcellus [1]): 37%
IC50 [2]: 0.5 µM

CCCCCC(NC)c1cccc(OCc2ccccc2)c1 (centres undefined)
inhibition at 30 µM (Cavia porcellus [1]): 50%
IC50 [2]: 22 µM

CCCCC(C)(C)C(=O)c1cccc(OCc2ccccc2)c1
IC50 [7]: 7.5 µM
inhibition at 30 µM (Cavia porcellus [1]): 11%

CCCCC(O)c1cccc(OCc2ccccc2CO)c1 (centres undefined)
IC50 [4]: 4 µM
inhibition at 15 µM (Cavia porcellus [11]): 50%

CCCCCC(O)c1cccc(Oc2ccc3ccccc3n2)c1 (centres undefined)
inhibition at 30 µM (Cavia porcellus [1]): 26%
IC50 [2]: 0.35 µM

CCCCCC(C)(O)c1cccc(OCc2ccccn2)c1 (centres undefined)
IC50 [4]: 0.43 µM
inhibition at 22 µM (Cavia porcellus [12]): 50%

CCCCCC(O)c1cccc(Oc2ccccc2)c1 (centres undefined)
inhibition at 30 µM (Cavia porcellus [1]): 50%
IC50 [2]: 1.2 µM

CCCCCC(O)c1cccc(OCc2cccc(CC(=O)O)c2)c1 (centres undefined)
inhibition at 40 µM (Cavia porcellus [13]): 50%
IC50 [2]: 2.5 µM

CCCC/C=C/c1ccc(OCc2cccc(C(=O)OC)c2)cc1
inhibition at 30 µM (Cavia porcellus [1]): 26%
IC50 [2]: > 100 µM

CCCCC[C@H](O)/C=C/C=C\C/C=C\C/C=C\CCCC(=O)O [ICOMUCRET]
IC50 [4]: 1.45 µM

CCCCCC(O)c1cccc(OCc2cccc(C(N)=O)c2)c1 (centres undefined)
inhibition at 10 µM (Cavia porcellus [8]): 0%
IC50 [2]: 2 µM

CCCCCC(O)c1cccc(OCc2cccc(C(F)(F)F)c2)c1 (centres undefined)
IC50 [4]: 4 µM
inhibition at 30 µM (Cavia porcellus [1]): 10%

CCCCCC(O)c1cccc(OCc2cccc(C(=O)O)n2)c1 (centres undefined)
IC50 [7]: 5 µM
inhibition at 30 µM (Cavia porcellus [1]): 50%

CCCCCC(C)(O)c1cccc(OCc2ccc3ccccc3n2)c1 (centres undefined)
IC50 [4]: 0.13 µM
inhibition at 8 µM (Cavia porcellus [14]): 50%

CCCCCC(O)c1cccc(OCc2cccc(C(=O)OC)n2)c1 (centres undefined)
IC50 [4]: 1.9 µM

CCCCCC(O)c1cccc(O)c1 (centres undefined)
inhibition [15]: 43%

CCCCC(OC1CCCCO1)c1cccc(OCc2ccccc2C(=O)OC)c1 (centres undefined)
IC50 [2]: 14 µM

CCCCCC(O)c1cccc(OCc2cccc(C#N)c2)c1 (centres undefined)
inhibition at 10 µM (Cavia porcellus [8]): 3%
IC50 [2]: 17 µM

CCCCCC(O)c1cccc(OCc2cccc(C#N)n2)c1 (centres undefined)
inhibition at 10 µM (Cavia porcellus [8]): 36%
IC50 [2]: 30 µM

CCCCC(O)c1cccc(OCc2ccccc2C(=O)OC)c1 (centres undefined)
inhibition at 30 µM (Cavia porcellus [1]): 35%
IC50 [2]: 2.5 µM

CCCCCC(O)c1cccc(OCc2ccc(OCC(=O)OC)cc2)c1 (centres undefined)
IC50 [2]: 4.8 µM

CCCCCC(O)c1cccc(OCc2ccc3ccccc3n2)c1 (centres undefined) [REV-5901]
inhibition at 3.6 µM (Cavia porcellus [16]): 50%

CCCCCC(O)c1cccc(OCc2ccccc2C(=O)OC)c1 (centres undefined)
inhibition at 30 µM (Cavia porcellus [1]): 23%
IC50 [2]: 0.6 µM

CCCCC(C)(C)C(O)c1cccc(OCc2cccc(C(=O)OC)c2)c1 (centres undefined)
IC50 [4]: 2 µM
inhibition at 30 µM (Cavia porcellus [1]): 0%

CCCCCC(O)c1ccccc1OCc1cccc(C(=O)OC)c1 (centres undefined)
inhibition at 20 µM (Cavia porcellus [5]): 50%
IC50 [2]: 3.2 µM

CCCC/C=C(/C)c1ccccc1OCc1cccc(C(=O)OC)c1
inhibition at 30 µM (Cavia porcellus [1]): 7%
IC50 [2]: 5 µM

CCCCCC(O)c1cccc(OCc2ccncc2)c1 (centres undefined)
inhibition at 100 µM (Cavia porcellus [10]): 50%
IC50 [2]: 2.7 µM

CCCCCC(OC)c1cccc(OCc2cccc(C(=O)OC)c2)c1 (centres undefined)
inhibition at 30 µM (Cavia porcellus [1]): 22%
IC50 [2]: 10 µM

CCCCCC(=O)c1cccc(OCc2cccc(C#N)c2)c1
IC50 [4]: 6 µM
inhibition at 30 µM (Cavia porcellus [1]): -30%

CCCCC(C)(C)C(O)c1cccc(OCc2ccccc2)c1 (centres undefined)
IC50 [2]: 2.5 µM

CCCCCC(O)c1cccc(OCc2ccccc2C(=O)O)c1 (centres undefined)
inhibition at 20 µM (Cavia porcellus [5]): 50%
IC50 [2]: 30 µM
